Columns and labels:
[1] = system: Mus musculus; assay: Toxicity at a dose of 830 mg/kg against M109 tumors conducted in female BALB/c mice; type: functional
[2] = Half-life in rat plasma; type: ADME
In short: (§1)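 Release of free drug and hydrolysis of PEG conjugate followed in PBS (pH 7.4) or fresh rat plasma at 37 °C. Half-life derived from these rates. Run in duplicate; SD ±10%.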

[3] = Half-life in buffer at pH 7.4; type: ADME; in short: as §1
[4] = system: Mus musculus; assay: T/C of median tumor volumes when 3 mg/kg/dose of compound was given to BALB/c mice bearing sc M109 on days 1 and 4 (ip) after inoculation (control ~2000 mm**3); type: functional; details: route intraperitoneal
In short: (§2)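 Female balb/c mice (20–25 g) given about 5×10^5 M109 cells sc in the left flank on day 0. M109 grown in EMEM with 10% FBS. Dosing is 3 mg/kg/dose of active DNR, ip on days 1 and 4 or iv on days 3 and 6. Groups of 6 include untreated controls. Median tumor volumes compared when control median reached about 2000 mm³.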

[5] = system: P388; assay: Compound was evaluated for cytotoxicity against P388 leukemia cell line.; type: functional, cell-based; details: Mus musculus
[6] = system: Mus musculus; assay: T/C of median tumor volumes when 3 mg/kg/dose of compound was given to BALB/c mice bearing sc M109 on days 3 and 6 (iv) after inoculation (control ~2000 mm**3); type: functional; in short: as §2
[7] = system: Mus musculus; assay: Effect of 3 mg/kg/dose of compound given iv q4d x 3 against sc human ovarian tumor (SK-OV3) in mice expressed as Mean tumor volume by day 30; type: functional
In short: (§3)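 Female nu/nu mice (18–24 g) given 1×10^6 SKOV3 cells sc in the left flank in 0.1 mL medium. SKOV3 grown in McCoy's 5a with 15% FBS. Dosing starts at about 70 mm³ mean tumor volume (day 1), with 3 mg/kg/dose DNR content iv on days 1, 5 and 9. n = 5/group against untreated controls. Mean volumes compared at day 30; median volumes compared when control median reached about 1000 mm³.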

[8] = system: Mus musculus; assay: Effect of 3 mg/kg/dose of compound given iv q4d x 3 against sc human ovarian tumor (SK-OV3) in mice expressed as % tumor volume change from initial by day 30; type: functional; in short: as §3
[9] = system: Mus musculus; assay: Effect of 3 mg/kg/dose of compound given iv q4d x 3 against sc human ovarian tumor (SK-OV3) in mice expressed as treated/ control ( 1000 mm**3) median tumor volume on day 30; type: functional; in short: as §3
[10] = system: Mus musculus; assay: Effect of 3 mg/kg/dose of compound given iv q4d x 3 against sc human ovarian tumor (SK-OV3) in mice expressed as treated/ control mean tumor volume on day 30; type: functional; in short: as §3

| SMILES | half-life [2] | half-life [3] | Toxicity (deaths) [1] | T/C [4] | IC50 [5] | T/C [6] | Mean tumor volume [7] | Tumor growth [8] | T/C [9] | T/C [10] |
| --- | --- | --- | --- | --- | --- | --- | --- | --- | --- | --- |
| Cc1cc(COC(=O)NC(C)C)cc(C)c1NC(=O)OCCOCCOCCO |  |  | 0% |  |  |  |  |  |  |  |
| COc1cccc2c1C(=O)c1c(O)c3c(c(O)c1C2=O)C[C@@](O)(C(=O)CNC(=O)OCc1ccc(OC(=O)NCCOCCOCCO)cc1)C[C@@H]3OC1CC(N)C(O)C(C)O1 (stereo not given in full) | 4 h | > 48 h |  | 84.1% | 15 nM | 64.6% | 154 | 86% | 11% | 12% |
| COc1cccc2c1C(=O)c1c(O)c3c(c(O)c1C2=O)C[C@@](O)(C(C)=O)C[C@@H]3O[C@H]1C[C@H](N)[C@H](O)[C@H](C)O1 [DAUNORUBICIN] |  |  |  | 44.8% | 3 nM | 117% | 1154 | 1226% | 54% | 92% |
| Cc1cc(COC(=O)NC(C)C)cc(C)c1OC(=O)CCOCCOCCO |  |  | 0% |  |  |  |  |  |  |  |
| COc1cccc2c1C(=O)c1c(O)c3c(c(O)c1C2=O)C[C@@](O)(C(=O)CNC(=O)OCc1ccccc1OC(=O)NCCOCCOCCO)C[C@@H]3OC1CC(N)C(O)C(C)O1 (stereo not given in full) | 3 h | > 48 h |  | 91.3% | 35 nM | 68.7% |  |  |  |  |
| COc1cc(COC(=O)NC(CC(C)C)C(=O)OC(C)(C)C)cc(OC)c1OC(=O)CCOCCOCCO (stereo not given) |  |  | 0% |  |  |  |  |  |  |  |

More lines, main results first:

| half-life [2] | half-life [3] | SMILES | Toxicity (deaths) [1] | T/C [4] | IC50 [5] | T/C [6] | Mean tumor volume [7] | Tumor growth [8] | T/C [9] | T/C [10] |
| --- | --- | --- | --- | --- | --- | --- | --- | --- | --- | --- |
| 0.4 h | > 24 h | COc1cccc2c1C(=O)c1c(O)c3c(c(O)c1C2=O)C[C@@](O)(C(=O)CNC(=O)OCc1ccc(OC(=O)CCOCCOCCO)cc1)C[C@@H]3OC1CC(N)C(O)C(C)O1 (stereo not given in full) |  | 92.8% | 8 nM |  |  |  |  |  |
| 2.9 h | > 48 h | COc1cccc2c1C(=O)c1c(O)c3c(c(O)c1C2=O)C[C@@](O)(C(=O)CNC(=O)OCc1cc(C)c(OC(=O)OCCOCCOCCO)c(C)c1)C[C@@H]3OC1CC(N)C(O)C(C)O1 (stereo not given in full) |  | 90.3% | 179 nM | 74.4% |  |  |  |  |
| 1 h | > 48 h | COc1cc(COC(=O)NCC(=O)[C@]2(O)Cc3c(O)c4c(c(O)c3[C@@H](OC3CC(N)C(O)C(C)O3)C2)C(=O)c2c(OC)cccc2C4=O)cc(OC)c1OC(=O)CCOCCOCCO (stereo not given in full) |  | 68.6% | 27 nM | 48.2% |  |  |  |  |
| > 24 h | > 48 h | COc1cccc2c1C(=O)c1c(O)c3c(c(O)c1C2=O)C[C@@](O)(C(=O)CNC(=O)OCc1ccc(NC(=O)OCCOCCOCCO)cc1)C[C@@H]3OC1CC(N)C(O)C(C)O1 (stereo not given in full) |  | 75.3% | 415 nM | 129% | 272 | 400% | 41% | 21% |
| 1.9 h | > 48 h | COc1cccc2c1C(=O)c1c(O)c3c(c(O)c1C2=O)C[C@@](O)(C(=O)CNC(=O)OCc1cc(C)c(OC(=O)CCOCCOCCO)c(C)c1)C[C@@H]3OC1CC(N)C(O)C(C)O1 (stereo not given in full) |  | 90.3% | 55 nM | 67.9% |  |  |  |  |
| > 24 h | > 48 h | COc1cccc2c1C(=O)c1c(O)c3c(c(O)c1C2=O)C[C@@](O)(C(=O)CNC(=O)OCc1ccc(NC(=O)CCOCCOCCO)cc1)C[C@@H]3OC1CC(N)C(O)C(C)O1 (stereo not given in full) |  | 122.7% | 457 nM |  |  |  |  |  |
| > 24 h | > 48 h | COc1cccc2c1C(=O)c1c(O)c3c(c(O)c1C2=O)C[C@@](O)(C(=O)CNC(=O)OCc1ccccc1NC(=O)OCCOCCOCCO)C[C@@H]3OC1CC(N)C(O)C(C)O1 (stereo not given in full) |  | 112.2% | 130 nM | 117% |  |  |  |  |
| 1.3 h | > 48 h | COc1cccc2c1C(=O)c1c(O)c3c(c(O)c1C2=O)C[C@@](O)(C(=O)CNC(=O)OCc1ccc(OC(=O)C(C)(C)NC(=O)CCOCCOCCO)cc1)C[C@@H]3OC1CC(N)C(O)C(C)O1 (stereo not given in full) |  | 87.6% | 18 nM |  |  |  |  |  |
